Key:
[1] = Stability in human plasma assessed as compound remaining at 50 uM at 37 degC after 60 mins by LC-MS/MS method; type: ADME, cell-free; conditions: read-out: Stability
Summary of the method: (§1)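 Prodrugs were incubated in rat or human plasma for 60 min. Disappearance of prodrug and concomitant appearance of ertapenem were followed by LC-MS/MS, and in selected cases monoesters from partial hydrolysis were also monitored. Ertapenem itself was incubated the same way as a control.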

[2] = system: Rattus norvegicus; experiment: (§2) AUC (0 to 8 hrs) in fasted Sprague-Dawley rat at 10 mg/kg dosed through intraduodenal route by LC-MS/MS method; type: ADME, organism-based, Plasma; set-up: time < 8 hr, dose 10 mg/kg, route intraduodenal; conditions: in vivo, other, 8 h, BLD = below limit of detection
Summary of the method: (§3)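 Prodrugs were given intraduodenally to bypass stomach acid. Plasma was sampled at intervals over 8 h, and parent prodrug, the two monoester metabolites and ertapenem were quantified by LC-MS/MS. The lower limit of quantitation was 5 nM. AUC(0–8) was used, and it differed from AUC(0–∞) by ±20%. Vehicles were 30% Captisol or 0.5% methylcellulose, as solution or suspension depending on compound.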

[3] = system: Rattus norvegicus; experiment: Oral bioavailability in fasted Sprague-Dawley rat assessed as ertapenem level at 10 mg/kg dosed through intraduodenal route by LC-MS/MS method; type: ADME, organism-based; conditions: in vivo
Summary of the method: (§4)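 After intraduodenal dosing, plasma over 8 h was analysed by LC-MS/MS. Bioavailability was calculated as dose-normalized AUC of ertapenem formed from the prodrug divided by dose-normalized AUC of ertapenem dosed iv. Vehicle was 30% Captisol or 0.5% methylcellulose.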

[4] = Stability in pH 6.5 simulated gastrointestinal fluid assessed as compound remaining at 50 uM after 3 hrs by LC-MS/MS method; type: ADME; conditions: read-out: Stability
Summary of the method: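 Compounds at 50 μM were incubated in fasted-state simulated intestinal fluid (FaSSIF, pH 6.5) for over 3 h. Percent remaining was determined by LC-MS/MS.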

[5] = Stability in pH 2.0 simulated gastric fluid assessed as compound degradation to beta-lactam ring open products at 1 uM after 60 mins by LC-MS/MS method; type: ADME; conditions: read-out: Drug degradation
Summary of the method: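 Incubation was in simulated gastric fluid (SGF, pH 2.0) for 60 min, with loss to the β-lactam ring-opened product measured by LC-MS/MS.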

[6] = system: Rattus norvegicus; experiment: AUC (0 to 8 hrs) in fasted Sprague-Dawley rat assessed as ertapenem level at 10 mg/kg dosed through intraduodenal route by LC-MS/MS method; type: ADME, organism-based, Plasma; set-up: time < 8 hr, dose 10 mg/kg, route intraduodenal; conditions: in vivo, other; summary of the method: as §3
[7] = Stability in rat plasma assessed as compound remaining at 50 uM at 37 degC after 60 mins by LC-MS/MS method; type: ADME, cell-free; conditions: read-out: Stability; summary of the method: as §1
[8] = system: Rattus norvegicus; experiment: Oral bioavailability in fasted Sprague-Dawley rat assessed as ertapenem and monoetser metabolites level at 10 mg/kg dosed through intraduodenal route by LC-MS/MS method; type: ADME, organism-based; conditions: in vivo
Summary of the method: (§5)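 Total absorption followed intraduodenal dosing with LC-MS/MS of plasma over 8 h. It was calculated as the combined dose-normalized AUC of circulating parent prodrug, ertapenem and two monoesters, divided by dose-normalized AUC of ertapenem given iv. Vehicle was 30% Captisol or 0.5% methylcellulose.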

[9] = Stability in pH 7.4 phosphate buffer assessed as compound remaining at 50 uM after 3 hrs by LC-MS/MS method; type: physicochemical; conditions: read-out: Stability
[10] = system: Canis familiaris; experiment: AUC (0 to 8 hrs) in fasted Beagle dog assessed as ertapenem level at 10 mg/kg dosed through intraduodenal route by LC-MS/MS method; type: ADME, organism-based, Canis lupus familiaris, Plasma; set-up: time < 8 hr, dose 10 mg/kg, route intraduodenal; conditions: in vivo, other; summary of the method: as §3
[11] = system: Canis familiaris; experiment: Oral bioavailability in fasted Beagle dog assessed as ertapenem level at 10 mg/kg dosed through intraduodenal route by LC-MS/MS method; type: ADME, organism-based, Canis lupus familiaris; conditions: in vivo; summary of the method: as §4
[12] = system: Canis familiaris; experiment: Oral bioavailability in fasted Beagle dog assessed as assessed as ertapenem and monoetser metabolites level at 10 mg/kg dosed through intraduodenal route by LC-MS/MS method; type: ADME, organism-based, Canis lupus familiaris; conditions: in vivo; summary of the method: as §5
[13] = system: Canis familiaris; experiment: (§6) AUC (0 to 8 hrs) in fasted Beagle dog at 10 mg/kg dosed through intraduodenal route by LC-MS/MS method; type: ADME, organism-based, Canis lupus familiaris, Plasma; set-up: time < 8 hr, dose 10 mg/kg, route intraduodenal; conditions: in vivo, other, 8 h, BLD = below limit of detection; summary of the method: as §3
[14] = as §2; type: ADME, organism-based, Plasma; set-up: time < 8 hr, dose 10 mg/kg, route intraduodenal; conditions: Sprague-Dawley, plasma; summary of the method: as §3
[15] = system: Canis familiaris; experiment: AUC (0 to 8 hrs) in fasted Beagle dog assessed as ertapenem level at 6.18 mg/kg dosed through intraduodenal route by LC-MS/MS method; type: ADME, organism-based, Canis lupus familiaris, Plasma; set-up: time < 8 hr, dose 6.18 mg/kg, route intraduodenal; conditions: in vivo, other; summary of the method: as §3
[16] = system: Canis familiaris; experiment: AUC (0 to 8 hrs) in fasted Beagle dog assessed as 8-OH, benzoate ester level at 6.18 mg/kg dosed through intraduodenal route by LC-MS/MS method; type: ADME, organism-based, Canis lupus familiaris, Plasma; set-up: time < 8 hr, dose 6.18 mg/kg, route intraduodenal; conditions: in vivo, other; summary of the method: as §3
[17] = system: Canis familiaris; experiment: Oral bioavailability in fasted Beagle dog assessed as assessed as ertapenem and monoetser metabolites level at 6.18 mg/kg dosed through intraduodenal route by LC-MS/MS method; type: ADME, organism-based, Canis lupus familiaris; conditions: in vivo; summary of the method: as §5
[18] = system: Canis familiaris; experiment: AUC (0 to 8 hrs) in fasted Beagle dog assessed as 8-OH, C-3 ester level at 6.18 mg/kg dosed through intraduodenal route by LC-MS/MS method; type: ADME, organism-based, Canis lupus familiaris, Plasma; set-up: time < 8 hr, dose 6.18 mg/kg, route intraduodenal; conditions: in vivo, other; summary of the method: as §3
[19] = system: Canis familiaris; experiment: Oral bioavailability in fasted Beagle dog assessed as ertapenem level at 6.18 mg/kg dosed through intraduodenal route by LC-MS/MS method; type: ADME, organism-based, Canis lupus familiaris; conditions: in vivo; summary of the method: as §4
[20] = AUC (0 to 8 hrs) in fasted Beagle dog at 6.18 mg/kg dosed through intraduodenal route by LC-MS/MS method; type: ADME, organism-based, Canis lupus familiaris; set-up: time < 8 hr, dose 6.18 mg/kg, route intraduodenal; conditions: plasma; summary of the method: as §3
[21] = Oral drug absorption in fasted Beagle dog at 6.18 mg/kg dosed through intraduodenal route by LC-MS/MS method; type: ADME, organism-based, Canis lupus familiaris; set-up: dose 6.18 mg/kg, route intraduodenal; conditions: in vivo; summary of the method: as §5
[22] = system: Canis familiaris; experiment: AUC (0 to 8 hrs) in fasted Beagle dog assessed as 8-OH, benzoate ester level at 10 mg/kg dosed through intraduodenal route by LC-MS/MS method; type: ADME, organism-based, Canis lupus familiaris, Plasma; set-up: time < 8 hr, dose 10 mg/kg, route intraduodenal; conditions: in vivo, other; summary of the method: as §3
[23] = system: Canis familiaris; experiment: AUC (0 to 8 hrs) in fasted Beagle dog assessed as 8-OH, C-3 ester level at 10 mg/kg dosed through intraduodenal route by LC-MS/MS method; type: ADME, organism-based, Canis lupus familiaris, Plasma; set-up: time < 8 hr, dose 10 mg/kg, route intraduodenal; conditions: in vivo, other; summary of the method: as §3
[24] = as §6; type: ADME, organism-based, Canis lupus familiaris, Plasma; set-up: time < 8 hr, dose 10 mg/kg, route intraduodenal; conditions: Beagle, plasma; summary of the method: as §3
[25] = Oral drug absorption in fasted Beagle dog at 10 mg/kg dosed through intraduodenal route by LC-MS/MS method; type: ADME, organism-based, Canis lupus familiaris; set-up: dose 10 mg/kg, route intraduodenal; conditions: in vivo; summary of the method: as §5

Row | remaining at 1 h, 50 µM [1] [%] | AUC [2] | F [3] [%] | remaining at 3 h, 50 µM [4] [%] | degraded at 1 h, 1 µM [5] [%] | AUC [6] [µM·h] | remaining at 1 h, 50 µM [7] [%] | F [8] [%] | remaining at 3 h, 50 µM [9] [%] | AUC [10] [µM·h] | F [11] [%] | F [12] [%] | AUC(0-t) at 8 h [24] [µM·h] | Compound | other results
1 | 8 | BLD | 0.9 | > 95 | > 25 | 0.4 | 6 | 0.9 | > 95 |  |  |  |  | CC(C)c1oc(=O)oc1COC(=O)C1=C(S[C@@H]2CN[C@H](C(=O)Nc3cccc(C(=O)OCc4oc(=O)oc4C(C)C)c3)C2)[C@H](C)[C@@H]2[C@@H]([C@@H](C)O)C(=O)N12 | 
2 | 10 | BLD | 0.3 | > 95 | > 25 | 0.2 | 0 | 0.3 | > 95 | 0.2 | 0.4 | 0.4 |  | C[C@@H](O)[C@H]1C(=O)N2C(C(=O)OCc3oc(=O)oc3C(C)(C)C)=C(S[C@@H]3CN[C@H](C(=O)Nc4cccc(C(=O)OCc5oc(=O)oc5C(C)(C)C)c4)C3)[C@H](C)[C@H]12 | AUC [13]: BLD
3 | 16 |  | < 0.1 | > 95 | > 25 | < 0.1 | 0 | 0.1 | > 95 |  |  |  |  | CC(C)OC(=O)C1=C(S[C@@H]2CN[C@H](C(=O)Nc3cccc(C(=O)OC(C)C)c3)C2)[C@H](C)[C@@H]2[C@@H]([C@@H](C)O)C(=O)N12 | AUC(0-t) at 8 h [14]: 0.09 µM·h; AUC [15]: 0.2 µM·h; AUC [16]: 0.3 µM·h; F [17]: 5.1%; AUC [18]: 0.2 µM·h; F [19]: 0.5%; AUC(0-t) at 8 h [20]: 1.6 µM·h; Fa [21]: 5.1%
4 | 6 | BLD | 3 | > 95 | > 25 | 1.7 | 3 | 3 | > 95 | 6.7 | 10.2 | 12 | 0.2 | C[C@@H](O)[C@H]1C(=O)N2C(C(=O)OCC(F)(F)F)=C(S[C@@H]3CN[C@H](C(=O)Nc4cccc(C(=O)OCC(F)(F)F)c4)C3)[C@H](C)[C@H]12 | AUC [22]: 0.2 µM·h; AUC [23]: 0.8 µM·h
5 | 92 |  |  | > 95 | > 25 |  | 97 |  | > 95 |  |  | 0.1 | < 0.1 | CC(C)CCC[C@@H](C)[C@H]1CC[C@H]2[C@@H]3CC=C4C[C@@H](OC(=O)COC(=O)c5cccc(NC(=O)[C@@H]6C[C@H](SC7=C(C(=O)OCC(F)(F)F)N8C(=O)[C@H]([C@@H](C)O)[C@H]8[C@H]7C)CN6)c5)CC[C@]4(C)[C@H]3CC[C@]12C | AUC ([10]; BLD = below limit of detection): BLD; F ([11]; BLD = below limit of detection): BLD; AUC ([23]; BLD = below limit of detection): BLD; Fa [25]: < 0.1%

— ChEMBL document CHEMBL3351346, “Design, synthesis, structure-function relationship, bioconversion, and pharmacokinetic evaluation of ertapenem prodrugs” (J Med Chem, 2014)
